Test results: ChEMBL document CHEMBL3585302, “Synthesis and antibacterial activities of cadiolides A, B and C and analogues” (Bioorg Med Chem, 2015)

Columns and labels:
Staphylococcus aureus = test: Antibacterial activity against Staphylococcus aureus CECT 86 assessed as inhibition of microbial growth incubated for 18 hrs by 2-fold microtiter broth dilution method; assay type: functional, organism-based; conditions: CECT 86, 18 h
Method in brief: (§1)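 Compounds in DMSO, ten 2-fold serial dilutions (125 down to 0.24 µg/mL tested). Bacteria at OD620 = 0.001 in Nutrient Broth mixed 1:1 with dilutions. Incubated overnight (18 h) at 28°C or 37°C according to strain. Growth read turbidimetrically at OD620. MIC is the lowest concentration giving complete growth inhibition. Triplicate runs. Tetracycline as reference.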

Bacillus cereus = test: Antibacterial activity against Bacillus cereus CECT 148 assessed as inhibition of microbial growth incubated for 18 hrs by 2-fold microtiter broth dilution method; assay type: functional, organism-based; conditions: CECT 148, 18 h; method in brief: as §1
Escherichia coli [1] = test: Antibacterial activity against Escherichia coli CECT 100 assessed as inhibition of microbial growth incubated for 18 hrs by 2-fold microtiter broth dilution method; assay type: functional, organism-based; conditions: CECT 100, 18 h; method in brief: as §1
Salmonella typhi = test: Antibacterial activity against Salmonella typhi CECT 409 assessed as inhibition of microbial growth incubated for 18 hrs by 2-fold microtiter broth dilution method; assay type: functional, organism-based, Salmonella enterica subsp. enterica serovar Typhi; conditions: Salmonella enterica, CECT 409, 18 h
Method in brief: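 Compounds in DMSO, ten 2-fold serial dilutions (125 down to 0.24 µg/mL), mixed 1:1 with bacteria in Nutrient Broth at OD620 = 0.001. Incubated overnight (18 h) at 28 or 37 °C depending on strain. Growth read turbidimetrically at OD620; MIC is the lowest concentration completely inhibiting growth, per CLSI. Triplicate runs; tetracycline reference.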

Bacillus subtilis = test: Antibacterial activity against Bacillus subtilis CECT 35 assessed as inhibition of microbial growth incubated for 18 hrs by 2-fold microtiter broth dilution method; assay type: functional, organism-based; conditions: CECT 35, 18 h; method in brief: as §1
Escherichia coli [2] = test: Antibacterial activity against Escherichia coli CECT 405 assessed as inhibition of microbial growth incubated for 18 hrs by 2-fold microtiter broth dilution method; assay type: functional, organism-based; conditions: CECT 405, 18 h; method in brief: as §1
[3] = system: Pectobacterium carotovorum; test: Antibacterial activity against Erwinia carotovora CECT 225 assessed as inhibition of microbial growth incubated for 18 hrs by 2-fold microtiter broth dilution method; assay type: functional, organism-based; conditions: CECT 225, 18 h; method in brief: as §1
Enterococcus faecalis = test: Antibacterial activity against Enterococcus faecalis CECT 481 assessed as inhibition of microbial growth incubated for 18 hrs by 2-fold microtiter broth dilution method; assay type: functional, organism-based; conditions: CECT 481, 18 h; method in brief: as §1

Row | SMILES | MIC (Staphylococcus aureus) | MIC (Bacillus cereus) | MIC (Escherichia coli [1]) | MIC (Salmonella typhi) | MIC (Bacillus subtilis) | MIC (Escherichia coli [2]) | MIC [3] | MIC (Enterococcus faecalis)
1 | O=C1O/C(=C\c2ccc(O)c(Br)c2)C(c2ccc(O)cc2)=C1C(=O)c1ccc(O)cc1 | > 125 µg/mL | 125 µg/mL | > 125 µg/mL | > 125 µg/mL | > 125 µg/mL | > 125 µg/mL | > 125 µg/mL | > 125 µg/mL
2 | O=C1O/C(=C\c2ccc(O)cc2)C(c2ccc(O)cc2)=C1C(=O)c1ccco1 | 15.6 µg/mL | 15.6 µg/mL | 31.2 µg/mL | 15.6 µg/mL | > 125 µg/mL | 31.2 µg/mL | > 125 µg/mL | 31.2 µg/mL
3 | CN(C)[C@@H]1C(O)=C(C(N)=O)C(=O)[C@@]2(O)C(O)=C3C(=O)c4c(O)cccc4[C@@](C)(O)[C@H]3C[C@@H]12 [TETRACYCLINE] | 0.24 µg/mL | 3.9 µg/mL | 3.9 µg/mL | 7.81 µg/mL | 0.97 µg/mL | 7.81 µg/mL | 3.9 µg/mL | 0.48 µg/mL
4 | O=C1O/C(=C\c2ccc(O)c(Br)c2)C(c2ccc(O)cc2)=C1C(=O)c1ccc(O)c(Br)c1 | > 125 µg/mL | 3.9 µg/mL | > 125 µg/mL | 125 µg/mL | > 125 µg/mL | 125 µg/mL | > 125 µg/mL | > 125 µg/mL
5 | O=C1O/C(=C\c2cc(Br)c(O)c(Br)c2)C(c2ccc(O)cc2)=C1C(=O)c1cc(Br)c(O)c(Br)c1 | 15.6 µg/mL | 15.6 µg/mL | > 125 µg/mL | 15.6 µg/mL | 125 µg/mL | 15.6 µg/mL | 125 µg/mL | 15.6 µg/mL
6 | O=C1O/C(=C\c2ccc(O)c(Br)c2)C(c2ccc(O)c(Br)c2)=C1C(=O)c1cc(Br)c(O)c(Br)c1 [CADIOLIDE C] | 3.9 µg/mL | 3.9 µg/mL | > 125 µg/mL | 3.9 µg/mL | 125 µg/mL | 3.9 µg/mL | 125 µg/mL | 3.9 µg/mL
7 | O=C1O/C(=C\c2ccc(O)c(Br)c2)C(c2ccc(O)c(Br)c2)=C1C(=O)c1ccc(O)cc1 | 31.2 µg/mL | 15.6 µg/mL | 15.6 µg/mL | 31.2 µg/mL | 125 µg/mL | 15.6 µg/mL | 125 µg/mL | 31.2 µg/mL
8 | O=C1O/C(=C\c2cc(Br)c(O)c(Br)c2)C(c2cc(Br)c(O)c(Br)c2)=C1C(=O)c1ccc(O)cc1 | 3.9 µg/mL | 3.9 µg/mL | > 125 µg/mL | 3.9 µg/mL | 125 µg/mL | 7.81 µg/mL | 125 µg/mL | 3.9 µg/mL
9 | O=C1O/C(=C\c2ccc(O)cc2)C(c2ccc(O)cc2)=C1C(=O)c1ccc(O)cc1 | 62.5 µg/mL | 62.5 µg/mL | 62.5 µg/mL | 125 µg/mL | > 125 µg/mL | 62.5 µg/mL | 125 µg/mL | 125 µg/mL
10 | O=C1O/C(=C\c2cc(Br)c(O)c(Br)c2)C(c2cc(Br)c(O)c(Br)c2)=C1C(=O)c1ccc(O)c(Br)c1 | 3.9 µg/mL | 3.9 µg/mL | > 125 µg/mL | 3.9 µg/mL | 125 µg/mL | 1.95 µg/mL | 125 µg/mL | 3.9 µg/mL
11 | O=C1O/C(=C\c2cc(Br)c(O)c(Br)c2)C(c2cc(Br)c(O)c(Br)c2)=C1C(=O)c1cc(Br)c(O)c(Br)c1 [CADIOLIDE B] | 7.81 µg/mL | 7.81 µg/mL | > 125 µg/mL | 15.6 µg/mL | > 125 µg/mL | 7.81 µg/mL | > 125 µg/mL | 7.81 µg/mL
12 | O=C1O/C(=C\c2ccc(O)cc2)C(c2cc(Br)c(O)c(Br)c2)=C1C(=O)c1cc(Br)c(O)c(Br)c1 | 7.81 µg/mL | 7.81 µg/mL | > 125 µg/mL | 7.81 µg/mL | 125 µg/mL | 7.81 µg/mL | 125 µg/mL | 7.81 µg/mL
13 | O=C1O/C(=C\c2cc(Br)c(O)c(Br)c2)C(c2ccc(O)c(Br)c2)=C1C(=O)c1ccc(O)c(Br)c1 | 3.9 µg/mL | 1.95 µg/mL | > 125 µg/mL | 3.9 µg/mL | 125 µg/mL | 3.9 µg/mL | 125 µg/mL | 1.95 µg/mL
